Source: PMC5929363 (Radiology, 2017)

Experiments:
[1] = Gd blood plasma clearance in rats; type: in vivo; conditions: rat, after 10 μmol/kg i.v., exponential decay fit, n=4/time point
Method in brief: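 After i.v. probe injection, rat blood plasma sampled over 2 h (n = 4 per time point). Gadolinium quantified by HPLC/ICP-MS. Plasma concentration–time data fitted to exponential decay to give clearance half-life.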

Gd elimination route = type: in vivo; conditions: rat, 24-hour collection period, % of the Gd recovered
[2] = In vivo plasma stability/metabolites by HPLC-ICP-MS; design: species or system rat; conditions: HPLC-ICP-MS of blood plasma
Method in brief: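 Rat plasma sampled over 2 h after i.v. probe injection. HPLC/ICP-MS separated intact probe from any metabolites. Intact probe expressed as percentage of circulating gadolinium at each time point.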

[3] = Gd biodistribution in ex vivo rat tissue by ICP-MS
Method in brief: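 Rats dosed i.v. with 10 μmol/kg probe. Tissues harvested ex vivo 1 and 14 days post-injection. Gadolinium measured by ICP-MS and expressed as % injected dose per gram of tissue.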

[4] = test system: CCl4 mouse model of liver fibrosis; experiment: Molecular MR imaging of liver fibrosis, CCl4 mouse model, 7.0 T; type: in vivo
Method in brief: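 C57BL6 mice received i.p. CCl4 0.4 μL/g (1:5 in olive oil) twice weekly for 10 weeks; controls received olive oil. Mice were imaged at baseline and 1 week after the last dose at 7.0 T under 1–2% isoflurane, using ungated T1-weighted RARE (TE 4.5 ms, factor 8, TR 600 ms) before and up to 30 min after i.v. 10 μmol/kg. Liver–muscle ΔCNR was analysed as AUC and at the time of maximal difference between fitted exponential curves. Analysis was blinded.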

[5] = test system: BDL rat model of liver fibrosis; experiment: Molecular MR imaging of liver fibrosis, BDL rat model, 1.5 T; type: in vivo; conditions: for ΔCNR at 15 minutes post CM-101 / Area under the ΔCNR curve (AUC), liver vs muscle: 1.5 T
Method in brief: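 Male CD rats underwent common bile duct ligation or sham surgery and were imaged at day 19. Imaging at 1.5 T under 1–2% isoflurane used respiratory-gated 3D inversion-recovery FLASH (TI 250 ms, TE 2.44 ms, effective TR ~1000 ms), before and up to 30 min after i.v. 10 μmol/kg. ΔCNR was liver-minus-muscle SNR, giving AUC and ΔCNR at the maximal diseased–control difference time. R1 maps (TI 50–1000 ms) were acquired pre and 30 min post and fitted voxelwise. Analysis was blinded.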

[6] = baseline mice, n=11, 10 μmol/kg i.v.
[7] = sham rats, n=11, 10 μmol/kg i.v.

Question: For `CC(C)C[C@H](NC(=O)[C@@H]1CSSC[C@H](NC(=O)[C@H](Cc2c[nH]cn2)NC(=O)[C@H](Cc2c[nH]c3ccccc23)NC(=O)[C@H](CCCCNC(=O)CCC(C(=O)O)N2CCN(CC(=O)O)CCN(CC(=O)O)CCN(CC(=O)O)CC2)NC(=O)CNC(=O)CCC(C(=O)O)N2CCN(CC(=O)O)CCN(CC(=O)O)CCN(CC(=O)O)CC2)C(=O)N[C@@H]([C@@H](C)O)C(=O)N[C@@H]([C@@H](C)O)C(=O)N[C@@H](CCCCNC(=O)CCC(C(=O)O)N2CCN(CC(=O)O)CCN(CC(=O)O)CCN(CC(=O)O)CC2)C(=O)N[C@@H](Cc2ccccc2)C(=O)N2CCC[C@H]2C(=O)N[C@@H](Cc2c[nH]cn2)C(=O)N[C@@H](Cc2c[nH]cn2)C(=O)N[C@@H](Cc2ccc(O)cc2)C(=O)N1)C(=O)N[C@@H](Cc1ccc(O)cc1)C(=O)N[C@@H](Cc1ccc(-c2ccccc2)cc1)C(N)=O` (stereo partly drawn) [CM-101], which “Gd blood plasma clearance half-life t1/2” value [1] is on record?
Answer: 6.8 ± 2.4 min

Question: And the “Gd recovered found in the feces” value (Gd elimination route)?
Answer: 0.8%

Question: What about the “Gd recovered found in the urine” value (Gd elimination route) of the same compound?
Answer: 99.2%

Question: And the “Intact CM-101 as % of circulating Gd in plasma” value (from here on “Intact CM-101 as %”) ([2]; 60 – 120 minutes post injection)?
Answer: about 50%

Question: And the “Intact CM-101 as %” value ([2]; 3 minutes post injection)?
Answer: 97%

Question: And the “Intact CM-101 as %” value ([2]; 15 minutes post injection)?
Answer: 77%

Question: And the “Fold drop of tissue Gd levels from 24-hours to 14 days” value ([3]; rat tissues)?
Answer: about 10 fold

Question: What about the “Tissue Gd levels at 24-hours (upper bound over all tissues)” value ([3]; rat, all tissues, 24 hours after CM-101 injection) of the same compound?
Answer: < 3.9±0.6 %ID/g

Question: What about the “Gd (% ID/g) @ 24-hours, Bone” value ([3]; rat, bone, 24 hours after 10 μmol/kg i.v., ICP-MS, n=7) of the same compound?
Answer: 0.07±0.02 % ID/g

Question: And the “Gd (% ID/g) @ 14-days, Bone” value ([3]; rat, bone, 14 days after 10 μmol/kg i.v., ICP-MS, n=8)?
Answer: 0.01 % ID/g

Question: What about the “Gd (% ID/g) @ 14-days, Kidney” value ([3]; rat, kidney, 14 days after 10 μmol/kg i.v., ICP-MS, n=8) of the same compound?
Answer: 0.33±0.12 % ID/g

Question: And the “Area under the ΔCNR curve (AUC), liver vs muscle” value ([4]; CCl4 treated mice (10 weeks), n=8, 10 μmol/kg i.v.)?
Answer: 601±150

Question: And the “ΔCNR at 10 minutes post CM-101” value ([4]; CCl4 treated mice, n=8, 10 μmol/kg i.v.)?
Answer: 18.3±6.5

Question: What about the “Area under the ΔCNR curve (AUC), liver vs muscle” value [4, 6] of the same compound?
Answer: 163±54

Question: What about the “ΔCNR at 10 minutes post CM-101” value [4, 6] of the same compound?
Answer: 5.2±1.0

Question: And the “ΔCNR at 15 minutes post CM-101” value ([5]; BDL rats, n=8, 10 μmol/kg i.v.)?
Answer: 13.6±3.2

Question: And the “Change in liver R1 relaxation rate (ΔR1) 30 minutes post CM-101 injection” value ([5]; BDL rats, n=8, 1.5 T)?
Answer: 0.50 ± 0.23 s⁻¹

Question: And the “Area under the ΔCNR curve (AUC), liver vs muscle” value ([5]; BDL rats, n=8, 19 days post procedure, 10 μmol/kg i.v.)?
Answer: 73.1±17.1

Question: What about the “Area under the ΔCNR curve (AUC), liver vs muscle” value [5, 7] of the same compound?
Answer: 23.2±15.2

Question: What about the “ΔCNR at 15 minutes post CM-101” value [5, 7] of the same compound?
Answer: 5.7±4.2

Question: And the “Change in liver R1 relaxation rate (ΔR1) 30 minutes post CM-101 injection” value ([5]; sham rats, n=11, 1.5 T)?
Answer: 0.15 ± 0.14 s⁻¹
